Experimental data published in article PMC12078793 (Nature Communications, 2025).
Values belong to the molecule of their own block, whether it stands above or below them.

Assays:
[1] = Blood PTH analog concentrations; assay type: in vivo; conditions: female, CD-1, mouse, serum, sc, 10 nmol/kg
[2] = molecular target: T1, pHL2-hPTH1R (Homo sapiens, UniProt Q03431); assay: Receptor internalization in GPG-10 cells; assay type: cell-based; conditions: 1x10-8 to 1x10-5 M, fluorescence ratio 485/405, n = 3
T1 sequence (Q03431 106-593 limits assumed): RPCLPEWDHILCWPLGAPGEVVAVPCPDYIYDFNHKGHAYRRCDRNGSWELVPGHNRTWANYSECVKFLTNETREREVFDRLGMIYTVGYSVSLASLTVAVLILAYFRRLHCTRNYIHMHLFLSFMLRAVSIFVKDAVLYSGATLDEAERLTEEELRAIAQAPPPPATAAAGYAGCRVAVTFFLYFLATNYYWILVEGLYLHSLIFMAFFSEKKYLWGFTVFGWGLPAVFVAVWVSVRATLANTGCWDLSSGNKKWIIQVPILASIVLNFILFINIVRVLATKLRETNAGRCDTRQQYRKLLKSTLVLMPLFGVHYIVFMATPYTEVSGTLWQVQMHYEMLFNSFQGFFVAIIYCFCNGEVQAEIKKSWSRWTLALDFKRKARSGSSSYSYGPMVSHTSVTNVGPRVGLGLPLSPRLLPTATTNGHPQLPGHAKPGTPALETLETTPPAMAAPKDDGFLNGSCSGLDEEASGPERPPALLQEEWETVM
In short: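 Assay used HEK293 cells stably expressing glosensor plus hPTH1R with pHluorin2 inserted in the ECD E2 region. Confluent monolayers were rinsed with HBSS (0.1% BSA, 10 mM HEPES, pH 7.4), and baseline was recorded for 10 min: 535 nm emission with alternating 485/405 nm excitation at 1-min cycles. Ligand was then added and reading continued for 90 min. The AUC of the 485/405 ratio vs time was taken at each concentration.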

[3] = molecular target: bovine serum albumin (bovine) (UniProt P02769); assay: BLI
Sequence of bovine serum albumin (bovine) (P02769 25-607): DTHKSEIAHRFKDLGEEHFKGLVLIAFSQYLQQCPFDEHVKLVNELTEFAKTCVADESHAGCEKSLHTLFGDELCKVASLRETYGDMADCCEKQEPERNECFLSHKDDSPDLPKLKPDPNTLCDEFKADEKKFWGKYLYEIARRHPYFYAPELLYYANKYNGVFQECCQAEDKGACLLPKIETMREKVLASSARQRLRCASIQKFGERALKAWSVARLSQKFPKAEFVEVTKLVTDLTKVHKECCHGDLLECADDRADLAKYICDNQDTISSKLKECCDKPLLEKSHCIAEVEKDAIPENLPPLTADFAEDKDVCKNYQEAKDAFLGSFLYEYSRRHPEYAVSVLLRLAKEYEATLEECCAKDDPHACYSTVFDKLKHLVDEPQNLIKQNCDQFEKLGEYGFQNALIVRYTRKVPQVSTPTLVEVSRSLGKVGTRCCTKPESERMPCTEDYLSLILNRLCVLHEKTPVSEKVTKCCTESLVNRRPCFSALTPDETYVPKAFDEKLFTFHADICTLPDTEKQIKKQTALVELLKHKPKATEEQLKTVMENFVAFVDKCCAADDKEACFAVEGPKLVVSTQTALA

- half-life [1]: 18 min
Molecule: CC[C@H](C)[C@H](NC(=O)[C@H](CCC(=O)O)NC(=O)[C@H](CO)NC(=O)[C@@H](NC(=O)[C@@H](N)CO)C(C)C)C(=O)N[C@@H](CCC(N)=O)C(=O)N[C@@H](CC(C)C)C(=O)N[C@@H](CCSC)C(=O)N[C@@H](Cc1cnc[nH]1)C(=O)N[C@@H](CC(N)=O)C(=O)N[C@@H](CC(C)C)C(=O)NCC(=O)N[C@@H](CCCCN)C(=O)N[C@@H](Cc1cnc[nH]1)C(=O)N[C@@H](CC(C)C)C(=O)N[C@@H](CC(N)=O)C(=O)N[C@@H](CO)C(=O)N[C@@H](CCSC)C(=O)N[C@@H](CCC(=O)O)C(=O)N[C@@H](CCCNC(=N)N)C(=O)N[C@H](C(=O)N[C@@H](CCC(=O)O)C(=O)N[C@@H](Cc1c[nH]c2ccccc12)C(=O)N[C@@H](CC(C)C)C(=O)N[C@@H](CCCNC(=N)N)C(=O)N[C@@H](CCCCN)C(=O)N[C@@H](CCCCN)C(=O)N[C@@H](CC(C)C)C(=O)N[C@@H](CCC(N)=O)C(=O)N[C@@H](CC(=O)O)C(=O)N[C@H](C(=O)N[C@@H](Cc1cnc[nH]1)C(=O)N[C@@H](CC(N)=O)C(=O)N[C@@H](Cc1ccccc1)C(N)=O)C(C)C)C(C)C [PTH(1-34)]

- PHL2-PTH1R internalization into acidic compartments [2]: did not induce internalization
Molecule: L11,dW12,W23,Y36-PTHrP(7-36)

- fold lower estimated KD than the non-lipidated counterpart M-PTH(1-14) [3]: > 3 fold
Molecule: Palm-M-PTH(1-14) (peptide)
